Measured values taken from publication PMC6170741 (Investigational new drugs, 2018).

Legend:
[1] = tested on: patients with solid tumors; test: Phase I safety and tolerability; assay type: in vivo
[2] = Single dose plasma pharmacokinetics in patients; assay type: in vivo, human; conditions: for Tmax: human, plasma, po, across all doses and regimens
In short: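 Fasted patients took one oral capsule dose (Cycle 0) before repeat dosing began. Drug was quantified by liquid-liquid extraction and HPLC-MS/MS (range 1–1000 ng/mL; LLOQ 1.00 ng/mL). Non-compartmental analysis gave AUC(0–24) and Cmax, and variability was expressed as CV%.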

[3] = Repeat dose plasma pharmacokinetics in patients; assay type: in vivo, human
In short: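 Fasted patients took oral capsules once daily. Steady-state plasma was sampled up to 24 h post-dose on day 8 (10 and 20 mg cohorts), day 15 (40–150 mg cohorts), day 7 (7-on/7-off) or day 22 (t.i.w.). Dose-reduced patients were sampled at the new dose. Drug was measured by liquid-liquid extraction and HPLC-MS/MS (validated 1–1000 ng/mL; LLOQ 1.00 ng/mL). Parameters were derived non-compartmentally.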

[4] = tested on: patients with solid tumors; test: Clinical activity; assay type: in vivo, human
[5] = tested on: blood glucose and insulin levels; test: Pharmacodynamics: insulin after standardized meal, 1,5-anhydroglucitol; assay type: in vivo, human
AKT1 = conditions: read-out: AKT1 Ki*; cited from earlier work
AKT3 = conditions: read-out: AKT3 Ki*; cited from earlier work
[6] = any cause, all cohorts, N = 77, CTCAE v3.0
[7] = 75 mg, continuous daily regimen
[8] = repeat dose, 75 mg, continuous daily regimen

Structure (SMILES): Cn1ncc(Cl)c1-c1cc(C(=O)N[C@H](CN)Cc2ccc(F)c(F)c2)oc1Cl [GSK2141795]
- DLTs ([1]; 75 mg qd 7-on/7-off cohort): No DLTs
- DLTs ([1]; 75 mg t.i.w. cohort): No DLTs
- DLTs ([1]; 100 mg qd 7-on/7-off cohort): Two DLTs, grade 3 hyperglycemia and grade 3 rash
- DLTs ([1]; 100 mg qd cohort (exceeded the MTD)): two DLTs, including grade 1 stomatitis that did not resolve, leading to a treatment delay of >14 days, as well as grade 4 hypoglycemia
- DLTs ([1]; 100 mg t.i.w. cohort): No DLTs
- DLTs ([1]; 150 mg qd cohort (exceeded the MTD)): two DLTs of grade 3 hyperglycemia
- maximum tolerated dose (MTD) ([1]; 7-on/7-off schedule): 75 mg
- hyperglycemia, patients ([1]; all cohorts): 22%
- rash, patients ([1]; all cohorts): 22%
- patients with DLTs ([1]; all cohorts, cycle 1): 7 patients
- Abdominal pain, Grade 1 [1, 6]: 13 (17) n (%)
- Abdominal pain, Grade 2 [1, 6]: 4 (5) n (%)
- Abdominal pain, Grade 3 [1, 6]: 3 (4) n (%)
- Abdominal pain, Grade 4 [1, 6]: 0 n (%)
- Abdominal pain, Total [1, 6]: 20 (26) n (%)
- Back pain, Grade 1 [1, 6]: 11 (14) n (%)
- Back pain, Grade 2 [1, 6]: 3 (4) n (%)
- Back pain, Grade 3 [1, 6]: 1 (1) n (%)
- Back pain, Grade 4 [1, 6]: 0 n (%)
- Back pain, Total [1, 6]: 15 (19) n (%)
- Constipation, Grade 1 [1, 6]: 14 (18) n (%)
- Constipation, Grade 2 [1, 6]: 3 (4) n (%)
- Constipation, Grade 3 [1, 6]: 0 n (%)
- Constipation, Grade 4 [1, 6]: 0 n (%)
- Constipation, Total [1, 6]: 17 (22) n (%)
- Cough, Grade 1 [1, 6]: 9 (12) n (%)
- Cough, Grade 2 [1, 6]: 0 n (%)
- Cough, Grade 3 [1, 6]: 0 n (%)
- Cough, Grade 4 [1, 6]: 0 n (%)
- Cough, Total [1, 6]: 9 (12) n (%)
- Decreased appetite, Grade 1 [1, 6]: 23 (30) n (%)
- Decreased appetite, Grade 2 [1, 6]: 6 (8) n (%)
- Decreased appetite, Grade 3 [1, 6]: 0 n (%)
- Decreased appetite, Grade 4 [1, 6]: 1 (1) n (%)
- Decreased appetite, Total [1, 6]: 30 (39) n (%)
- Diarrhea, Grade 1 [1, 6]: 33 (43) n (%)
- Diarrhea, Grade 2 [1, 6]: 13 (17) n (%)
- Diarrhea, Grade 3 [1, 6]: 3 (4) n (%)
- Diarrhea, Grade 4 [1, 6]: 0 n (%)
- Diarrhea, Total [1, 6]: 49 (64) n (%)
- Dizziness, Grade 1 [1, 6]: 12 (16) n (%)
- Dizziness, Grade 2 [1, 6]: 0 n (%)
- Dizziness, Grade 3 [1, 6]: 0 n (%)
- Dizziness, Grade 4 [1, 6]: 0 n (%)
- Dizziness, Total [1, 6]: 12 (16) n (%)
- Dysgeusia, Grade 1 [1, 6]: 7 (9) n (%)
- Dysgeusia, Grade 2 [1, 6]: 1 (1) n (%)
- Dysgeusia, Grade 3 [1, 6]: 0 n (%)
- Dysgeusia, Grade 4 [1, 6]: 0 n (%)
- Dysgeusia, Total [1, 6]: 8 (10) n (%)
- Dyspnea, Grade 1 [1, 6]: 10 (13) n (%)
- Dyspnea, Grade 2 [1, 6]: 3 (4) n (%)
- Dyspnea, Grade 3 [1, 6]: 2 (3) n (%)
- Dyspnea, Grade 4 [1, 6]: 0 n (%)
- Dyspnea, Total [1, 6]: 15 (19) n (%)
- Fatigue, Grade 1 [1, 6]: 21 (27) n (%)
- Fatigue, Grade 2 [1, 6]: 16 (21) n (%)
- Fatigue, Grade 3 [1, 6]: 0 n (%)
- Fatigue, Grade 4 [1, 6]: 1 (1) n (%)
- Fatigue, Total [1, 6]: 38 (49) n (%)
- Headache, Grade 1 [1, 6]: 7 (9) n (%)
- Headache, Grade 2 [1, 6]: 0 n (%)
- Headache, Grade 3 [1, 6]: 1 (1) n (%)
- Headache, Grade 4 [1, 6]: 1 (1) n (%)
- Headache, Total [1, 6]: 9 (12) n (%)
- Hyperglycemia, Grade 1 [1, 6]: 2 (3) n (%)
- Hyperglycemia, Grade 2 [1, 6]: 9 (12) n (%)
- Hyperglycemia, Grade 3 [1, 6]: 5 (6) n (%)
- Hyperglycemia, Grade 4 [1, 6]: 1 (1) n (%)
- Hyperglycemia, Total [1, 6]: 17 (22) n (%)
- Mucosal inflammation, Grade 1 [1, 6]: 7 (9) n (%)
- Mucosal inflammation, Grade 2 [1, 6]: 1 (1) n (%)
- Mucosal inflammation, Grade 3 [1, 6]: 0 n (%)
- Mucosal inflammation, Grade 4 [1, 6]: 0 n (%)
- Mucosal inflammation, Total [1, 6]: 8 (10) n (%)
- Nausea, Grade 1 [1, 6]: 42 (55) n (%)
- Nausea, Grade 2 [1, 6]: 4 (5) n (%)
- Nausea, Grade 3 [1, 6]: 1 (1) n (%)
- Nausea, Grade 4 [1, 6]: 0 n (%)
- Nausea, Total [1, 6]: 47 (61) n (%)
- Peripheral edema, Grade 1 [1, 6]: 9 (12) n (%)
- Peripheral edema, Grade 2 [1, 6]: 0 n (%)
- Peripheral edema, Grade 3 [1, 6]: 0 n (%)
- Peripheral edema, Grade 4 [1, 6]: 0 n (%)
- Peripheral edema, Total [1, 6]: 9 (12) n (%)
- Pyrexia, Grade 1 [1, 6]: 10 (13) n (%)
- Pyrexia, Grade 2 [1, 6]: 2 (3) n (%)
- Pyrexia, Grade 3 [1, 6]: 0 n (%)
- Pyrexia, Grade 4 [1, 6]: 0 n (%)
- Pyrexia, Total [1, 6]: 12 (16) n (%)
- Rash, Grade 1 [1, 6]: 8 (10) n (%)
- Rash, Grade 2 [1, 6]: 8 (10) n (%)
- Rash, Grade 3 [1, 6]: 1 (1) n (%)
- Rash, Grade 4 [1, 6]: 0 n (%)
- Rash, Total [1, 6]: 17 (22) n (%)
- Urinary tract infection, Grade 1 [1, 6]: 6 (8) n (%)
- Urinary tract infection, Grade 2 [1, 6]: 6 (8) n (%)
- Urinary tract infection, Grade 3 [1, 6]: 0 n (%)
- Urinary tract infection, Grade 4 [1, 6]: 0 n (%)
- Urinary tract infection, Total [1, 6]: 12 (16) n (%)
- Vomiting, Grade 1 [1, 6]: 29 (38) n (%)
- Vomiting, Grade 2 [1, 6]: 3 (4) n (%)
- Vomiting, Grade 3 [1, 6]: 1 (1) n (%)
- Vomiting, Grade 4 [1, 6]: 0 n (%)
- Vomiting, Total [1, 6]: 33 (43) n (%)
- Weight decreased, Grade 1 [1, 6]: 12 (16) n (%)
- Weight decreased, Grade 2 [1, 6]: 5 (6) n (%)
- Weight decreased, Grade 3 [1, 6]: 0 n (%)
- Weight decreased, Grade 4 [1, 6]: 0 n (%)
- Weight decreased, Total [1, 6]: 17 (22) n (%)
- dose reductions for diarrhea ([1]; at the RP2D): 2 patients
- dose reductions for rash ([1]; at the RP2D): 3 patients
- grade 3 hyperglycemia ([1]; at the RP2D (75 mg qd), % of patients): 4%
- patients withdrawn as a result of an AE ([1]; of 77 enrolled (17%), at study completion): 13 patients
- recommended phase II dose (RP2D) ([1]; once-daily dosing, oral): 75 mg
- maximum tolerated dose (MTD) ([1]; qd dosing): 75 mg
- mean variability (CV%) in exposure, AUC(0–24) [2, 7]: 37%
- mean variability (CV%) in exposure, Cmax [2, 7]: 62%
- Tmax ([2]; Tmax, majority): 2 to 4 h
- Tmax ([2]; median time to maximal concentration (Tmax)): 3 to 8 h
- time to reach steady-state ([3]; continuous qd dosing): approximately 14 days
- concentration at 24 h ([3]; human, plasma, oral, 20 mg, C24, repeat dose 20 mg once daily (n = 1), day 8): 42.1 ng/mL
- Cmax ([3]; human, plasma, oral, 20 mg, Cmax, repeat dose 20 mg once daily (n = 1), day 8): 90.3 ng/mL
- Tmax ([3]; human, plasma, oral, 20 mg, Tmax, repeat dose 20 mg once daily (n = 1), day 8): 3 h
- Tmax ([3]; human, plasma, oral, median Tmax, repeat dose, generally): 2 to 4 h
- CV% in exposure, AUC(0–24) [3, 8]: 52%
- CV% in exposure, Cmax [3, 8]: 50%
- endometrial cancer patients with stable disease (SD) on therapy for more than 6 months ([4]; 75 mg qd): 4 patients
- prostate cancer patients with stable disease (SD) on therapy for more than 6 months ([4]; 75 mg qd): 3 patients
- partial responses (PRs) ([4]; RP2D 75 mg qd): two partial responses
- patients withdrawn due to disease progression ([4]; of 77 enrolled (68%), at study completion): 52 patients
- insulin levels following a standardized meal, day 15 compared with screening ([5]; 5 patients with matched insulin samples, cycle 1 day 15): Three of the five patients had two-fold greater insulin levels
- association of decreased 1,5-AG with GSK2141795 concentrations ([5]; screening vs steady state, linear regression): this association was not consistent across the study or across tumor types
- Ki (AKT1): 0.066 nM
- Ki (AKT3): 1.5 nM
